ChEMBL document CHEMBL1833861 (J Med Chem, 2011)
Activity calls are given as the source filed them. The calls are words filed in the database; no cut-off is given here.

Assays:
Mus musculus [1] = assay: Antidepressant activity in BALB/cJ mouse assessed as decrease in immobility time at 1 mg/kg, ip after 30 mins by forced swim test; type: functional, organism-based; set-up: dose 1 mg/kg
Outline: (§1)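 Male BALB/cJ mice, 8–10 weeks old; compound in injectable water given ip at 10 mL/kg. Sertraline (10 or 20 mg/kg) served as positive control. 30 min post-dose, each mouse placed in a glass cylinder with 12 cm of 23 ± 1 °C water; immobility (floating) timed over a 6 min trial. n = 10/group; ANOVA with post hoc test.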

Mus musculus [2] = assay: Antidepressant activity in BALB/cJ mouse assessed as decrease in immobility time at 3 mg/kg, ip after 30 mins by forced swim test; type: functional, organism-based; set-up: dose 3 mg/kg; outline: as §1
Mus musculus [3] = assay: Ex vivo receptor occupancy at beta2 nAChR in BALB/cJ mouse brain at 3 mg/kg, ip after 30 mins; type: functional; conditions: route intraperitoneal
Outline: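 Male BALB/cJ mice, 8–10 weeks old, dosed IP at 3 mg/kg (water vehicle, 10 mL/kg); vehicle controls received water. Brains collected 30 min after dosing, matching the forced-swim timing. β2* nAChR occupancy measured ex vivo in thalamus.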

Mus musculus [4] = assay: Antidepressant activity in BALB/cJ mouse assessed as decrease in immobility time at 10 mg/kg, po after 30 mins by forced swim test; type: functional, organism-based; set-up: dose 10 mg/kg
Outline: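 Male BALB/cJ mice, 8–10 weeks old, dosed by oral gavage with compound in injectable water (10 mL/kg). Sertraline served as positive control. Forced swim begins 30 min after dosing, in a cylinder with 12 cm of 23 ± 1 °C water; total immobility recorded over 6 min. ANOVA followed by Newman-Keuls post hoc test.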

Rattus norvegicus = organism: Rattus norvegicus; assay: Selectivity ratio of Ki for rat alpha4beta2 nAChR over Ki for rat alpha3beta4 nAChR
Mus musculus [5] = assay: Antidepressant activity in BALB/cJ mouse assessed as decrease in immobility time at 30 mg/kg, ip after 30 mins by forced swim test; type: functional, organism-based; set-up: dose 30 mg/kg; outline: as §1
[6] = target: T1, Neuronal acetylcholine receptor; alpha4/beta2 (Homo sapiens, UniProt P17787+P43681); assay: Agonist activity at human alpha4beta2 nAChR expressed in human SH-EP1 cells assessed as increase of carbamylcholine-induced 86Rb+ ion efflux by liquid scintillation counting; type: functional, cell-based
[7] = target: Neuronal acetylcholine receptor; alpha3/beta4 (Rattus norvegicus, UniProt P04757+P12392); assay: Displacement of [3H]epibatidine from rat alpha3beta4 nAChR receptor; type: protein-complex assay
[8] = target: T1, Neuronal acetylcholine receptor; alpha4/beta2; assay: Agonist activity at human alpha4beta2 nAChR expressed in human SH-EP1 cells assessed as increase of carbamylcholine-induced 86Rb+ ion efflux by liquid scintillation counting relative to carbamylcholine; type: functional, cell-based
[9] = target: T1, Neuronal acetylcholine receptor; alpha4/beta2; assay: Antagonist activity at human alpha4beta2 nAChR expressed in SH-EP1 cells assessed as inhibition of carbamylcholine-induced 86Rb+ ion efflux by liquid scintillation counting relative to mecamylamine; type: functional, cell-based
[10] = target: Neuronal acetylcholine receptor; alpha2/beta4 (Rattus norvegicus, UniProt P12389+P12392); assay: Displacement of [3H]epibatidine from rat alpha2beta4 receptor; type: protein-complex assay
[11] = target: Neuronal acetylcholine receptor; alpha2/beta2 (Rattus norvegicus, UniProt P12389+P12390); assay: Displacement of [3H]epibatidine from rat alpha2beta2 receptor; type: protein-complex assay
[12] = target: T1, Neuronal acetylcholine receptor; alpha4/beta2; assay: Antagonist activity at human alpha4beta2 nAChR expressed in SH-EP1 cells assessed as inhibition of carbamylcholine-induced 86Rb+ ion efflux by liquid scintillation counting; type: functional, cell-based
[13] = target: Neuronal acetylcholine receptor; alpha4/beta4 (Rattus norvegicus, UniProt P09483+P12392); assay: Displacement of [3H]epibatidine from rat alpha4beta4 nAChR receptor; type: protein-complex assay
[14] = target: T2, Neuronal acetylcholine receptor; alpha4/beta2 (Rattus norvegicus, UniProt P09483+P12390); assay: Displacement of [3H]epibatidine from rat alpha4beta2 receptor expressed in HEK cells; type: cell-based, HEK293
Outline: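 Competition binding of [3H]epibatidine to membrane fractions from HEK cells stably transfected with rat α4 and β2 subunits; Ki values for blockade of specific binding.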

[15] = target: T2, Neuronal acetylcholine receptor; alpha4/beta2; assay: Displacement of [3H]epibatidine from rat alpha4beta2 nAChR receptor; type: protein-complex assay
[16] = target: Neuronal acetylcholine receptor; alpha3/beta2 (Rattus norvegicus, UniProt P04757+P12390); assay: Displacement of [3H]epibatidine from rat alpha3beta2 receptor; type: protein-complex assay
Neuronal acetylcholine receptor; alpha3/beta2, sequence (P04757 whole entry): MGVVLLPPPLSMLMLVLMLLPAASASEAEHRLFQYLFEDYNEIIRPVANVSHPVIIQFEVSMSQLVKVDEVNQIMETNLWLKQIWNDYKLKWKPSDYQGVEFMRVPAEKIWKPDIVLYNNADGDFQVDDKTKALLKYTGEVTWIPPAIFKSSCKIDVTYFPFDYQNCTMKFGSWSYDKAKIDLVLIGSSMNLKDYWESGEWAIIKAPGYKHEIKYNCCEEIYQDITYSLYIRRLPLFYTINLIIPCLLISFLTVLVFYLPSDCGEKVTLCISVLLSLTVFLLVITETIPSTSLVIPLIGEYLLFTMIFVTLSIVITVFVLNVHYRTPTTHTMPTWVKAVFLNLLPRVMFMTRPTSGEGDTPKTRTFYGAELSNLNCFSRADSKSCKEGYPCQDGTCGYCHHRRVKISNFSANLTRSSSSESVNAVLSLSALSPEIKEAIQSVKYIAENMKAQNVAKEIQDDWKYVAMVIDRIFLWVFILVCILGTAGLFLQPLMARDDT
Neuronal acetylcholine receptor; alpha3/beta2, sequence (P12390 whole entry): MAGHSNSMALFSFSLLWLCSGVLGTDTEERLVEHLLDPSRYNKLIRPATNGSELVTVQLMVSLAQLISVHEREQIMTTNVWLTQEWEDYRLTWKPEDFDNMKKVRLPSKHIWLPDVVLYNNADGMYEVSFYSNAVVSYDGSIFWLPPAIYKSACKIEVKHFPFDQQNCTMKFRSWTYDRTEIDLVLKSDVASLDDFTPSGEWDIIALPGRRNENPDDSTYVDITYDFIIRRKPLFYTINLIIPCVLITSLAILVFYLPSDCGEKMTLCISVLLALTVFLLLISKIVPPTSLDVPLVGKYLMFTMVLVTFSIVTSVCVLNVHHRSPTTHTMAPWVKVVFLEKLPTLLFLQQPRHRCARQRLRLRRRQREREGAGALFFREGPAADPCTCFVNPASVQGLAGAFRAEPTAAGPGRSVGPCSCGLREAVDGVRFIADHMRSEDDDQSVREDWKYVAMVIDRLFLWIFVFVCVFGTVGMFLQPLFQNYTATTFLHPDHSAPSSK

T1 sequence (P17787 whole entry): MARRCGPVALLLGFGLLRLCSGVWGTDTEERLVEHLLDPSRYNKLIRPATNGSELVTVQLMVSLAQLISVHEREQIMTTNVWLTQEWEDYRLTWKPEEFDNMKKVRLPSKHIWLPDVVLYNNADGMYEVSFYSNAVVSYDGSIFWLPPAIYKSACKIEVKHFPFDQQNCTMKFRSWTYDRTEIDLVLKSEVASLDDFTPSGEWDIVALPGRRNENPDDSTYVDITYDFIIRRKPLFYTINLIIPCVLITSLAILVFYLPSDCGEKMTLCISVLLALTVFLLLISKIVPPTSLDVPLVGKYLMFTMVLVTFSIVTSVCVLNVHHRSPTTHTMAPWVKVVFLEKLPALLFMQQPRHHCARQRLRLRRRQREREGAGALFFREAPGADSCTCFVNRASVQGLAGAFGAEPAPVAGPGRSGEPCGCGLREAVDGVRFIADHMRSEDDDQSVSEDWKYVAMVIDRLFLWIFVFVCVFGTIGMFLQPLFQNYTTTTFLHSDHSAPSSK
T1 sequence (P43681 whole entry): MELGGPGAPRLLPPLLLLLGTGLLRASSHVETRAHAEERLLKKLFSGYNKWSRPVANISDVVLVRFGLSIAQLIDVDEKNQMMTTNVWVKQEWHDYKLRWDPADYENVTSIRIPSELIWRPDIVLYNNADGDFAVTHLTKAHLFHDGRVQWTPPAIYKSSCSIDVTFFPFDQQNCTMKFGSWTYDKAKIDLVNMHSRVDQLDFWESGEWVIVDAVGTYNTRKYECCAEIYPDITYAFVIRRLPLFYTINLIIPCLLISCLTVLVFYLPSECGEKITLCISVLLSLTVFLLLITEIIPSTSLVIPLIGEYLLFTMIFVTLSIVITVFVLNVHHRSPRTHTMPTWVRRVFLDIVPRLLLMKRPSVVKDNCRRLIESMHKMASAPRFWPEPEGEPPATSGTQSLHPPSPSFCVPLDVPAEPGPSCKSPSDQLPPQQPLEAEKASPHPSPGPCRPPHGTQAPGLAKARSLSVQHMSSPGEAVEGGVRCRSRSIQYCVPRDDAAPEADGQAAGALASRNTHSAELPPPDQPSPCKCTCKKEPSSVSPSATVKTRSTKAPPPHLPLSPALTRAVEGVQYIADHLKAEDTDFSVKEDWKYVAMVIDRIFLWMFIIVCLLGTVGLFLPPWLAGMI
T2 sequence (P09483 whole entry): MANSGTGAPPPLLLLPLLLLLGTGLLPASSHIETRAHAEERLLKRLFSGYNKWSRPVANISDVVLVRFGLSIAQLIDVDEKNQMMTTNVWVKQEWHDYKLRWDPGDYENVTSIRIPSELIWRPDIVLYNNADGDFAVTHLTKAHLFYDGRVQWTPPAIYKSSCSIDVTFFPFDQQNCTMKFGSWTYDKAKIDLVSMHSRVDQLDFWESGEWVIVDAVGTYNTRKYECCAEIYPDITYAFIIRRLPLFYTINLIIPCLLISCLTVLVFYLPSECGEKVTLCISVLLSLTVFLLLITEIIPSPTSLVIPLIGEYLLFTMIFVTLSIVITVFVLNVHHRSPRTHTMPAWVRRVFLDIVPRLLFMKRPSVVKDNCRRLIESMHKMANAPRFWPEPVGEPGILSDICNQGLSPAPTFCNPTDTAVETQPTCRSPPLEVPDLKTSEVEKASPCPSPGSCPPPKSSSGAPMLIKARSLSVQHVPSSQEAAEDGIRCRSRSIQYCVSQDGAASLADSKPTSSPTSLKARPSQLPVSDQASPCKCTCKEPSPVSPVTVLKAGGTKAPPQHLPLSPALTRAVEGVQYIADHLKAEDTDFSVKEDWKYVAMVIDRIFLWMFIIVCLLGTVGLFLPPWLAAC
T2 sequence (P12390 whole entry): as the sequence (P12390 whole entry) above
Neuronal acetylcholine receptor; alpha4/beta4, sequence (P09483 whole entry): as the sequence (P09483 whole entry) above
Neuronal acetylcholine receptor; alpha4/beta4, sequence (P12392 whole entry): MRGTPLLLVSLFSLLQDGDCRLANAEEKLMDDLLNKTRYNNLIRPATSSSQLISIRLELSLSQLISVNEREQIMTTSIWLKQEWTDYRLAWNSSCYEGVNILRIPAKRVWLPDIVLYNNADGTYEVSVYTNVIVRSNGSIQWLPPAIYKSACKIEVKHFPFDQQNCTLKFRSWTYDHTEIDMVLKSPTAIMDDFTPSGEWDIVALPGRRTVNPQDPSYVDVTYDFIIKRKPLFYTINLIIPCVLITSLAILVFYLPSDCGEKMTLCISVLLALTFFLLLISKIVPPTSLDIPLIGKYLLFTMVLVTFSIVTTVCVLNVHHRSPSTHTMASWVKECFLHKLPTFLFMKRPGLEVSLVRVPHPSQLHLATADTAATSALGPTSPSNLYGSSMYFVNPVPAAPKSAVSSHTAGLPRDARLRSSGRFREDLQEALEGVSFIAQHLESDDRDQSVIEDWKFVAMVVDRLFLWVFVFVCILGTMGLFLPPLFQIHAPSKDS
Neuronal acetylcholine receptor; alpha2/beta2, sequence (P12389 whole entry): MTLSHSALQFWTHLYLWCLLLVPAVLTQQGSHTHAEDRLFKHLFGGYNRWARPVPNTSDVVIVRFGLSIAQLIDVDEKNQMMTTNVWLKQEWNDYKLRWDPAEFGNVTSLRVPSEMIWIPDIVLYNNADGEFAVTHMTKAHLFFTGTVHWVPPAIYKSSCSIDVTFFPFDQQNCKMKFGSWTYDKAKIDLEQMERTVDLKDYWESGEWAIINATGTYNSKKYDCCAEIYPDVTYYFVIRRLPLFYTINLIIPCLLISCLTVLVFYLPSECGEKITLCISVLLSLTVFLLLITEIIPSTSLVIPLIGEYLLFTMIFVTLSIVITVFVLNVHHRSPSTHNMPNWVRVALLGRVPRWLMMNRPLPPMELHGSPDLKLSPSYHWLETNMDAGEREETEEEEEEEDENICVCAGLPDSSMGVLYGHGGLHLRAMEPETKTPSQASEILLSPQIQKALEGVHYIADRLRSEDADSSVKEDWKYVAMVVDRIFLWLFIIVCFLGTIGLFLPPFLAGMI
Neuronal acetylcholine receptor; alpha2/beta2, sequence (P12390 whole entry): as the sequence (P12390 whole entry) above
Neuronal acetylcholine receptor; alpha2/beta4, sequence (P12389 whole entry): as the sequence (P12389 whole entry) above
Neuronal acetylcholine receptor; alpha2/beta4, sequence (P12392 whole entry): as the sequence (P12392 whole entry) above
Neuronal acetylcholine receptor; alpha3/beta4, sequence (P04757 whole entry): as the sequence (P04757 whole entry) above
Neuronal acetylcholine receptor; alpha3/beta4, sequence (P12392 whole entry): as the sequence (P12392 whole entry) above

Structure (SMILES)	Activity (Mus musculus [1])	Activity (Mus musculus [2])	Activity (Mus musculus [3]) [%]	Activity (Mus musculus [4])	Ratio Ki (Rattus norvegicus)	Activity (Mus musculus [5])	EC50 [6] [nM]	Ki [7] [nM]	Efficacy [8] [%]	Efficacy [9] [%]	Ki [10] [nM]	Ki [11] [nM]	IC50 [12] [nM]	Ki [13] [nM]	Ki [14] [nM]	Ki [15] [nM]	Ki [16] [nM]
Cl.OCCc1cc(-c2cncc(OC[C@@H]3CCN3)c2)on1	Active	Active	60	Active													
OCc1cc(-c2cncc(OC[C@@H]3CCN3)c2)on1					20000	Active	25	6660	13	66	310	0.32	16	81	0.31	0.31	2.9
